# FXIa inh – factor XIa (human) inhibition | P03951 | purified FXIa, Boc-Glu-Ala-Arg-AMC fluorogenic substrate | inhibition, % at 5 µM | 220,000 tested, 0.14% active;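 active means inhibition of at least 40%; inactive means inhibition below 40%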;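 further: fluorescence of freed AMC excited at 355 nm; 0% = enzyme without compound and 100% = no enzyme blank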
# FXIIa inh 1536 – blocks human coagulation factor XIIa protease activity. 220,000 tested, 0.3% active. inhibition, % at 5 µM. purified FXIIa, Boc-QGR-AMC fluorogenic substrate, 2 h. AID 800; in the data active means inhibition above about 40%;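 further: 0% = enzyme with no compound and 100% = blank without enzyme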
# Target sequence (P00748 20-372 limits assumed): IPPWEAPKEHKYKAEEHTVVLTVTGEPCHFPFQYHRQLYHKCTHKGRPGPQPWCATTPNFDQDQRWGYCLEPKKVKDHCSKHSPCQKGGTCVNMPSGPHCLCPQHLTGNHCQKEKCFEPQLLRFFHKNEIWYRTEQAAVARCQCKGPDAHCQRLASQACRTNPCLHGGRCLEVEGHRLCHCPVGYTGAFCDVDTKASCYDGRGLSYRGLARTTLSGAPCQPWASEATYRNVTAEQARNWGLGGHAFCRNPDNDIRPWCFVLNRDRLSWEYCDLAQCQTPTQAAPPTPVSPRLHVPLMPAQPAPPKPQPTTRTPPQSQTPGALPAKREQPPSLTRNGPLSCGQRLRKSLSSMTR
# Target sequence (P00748 373-615 limits assumed): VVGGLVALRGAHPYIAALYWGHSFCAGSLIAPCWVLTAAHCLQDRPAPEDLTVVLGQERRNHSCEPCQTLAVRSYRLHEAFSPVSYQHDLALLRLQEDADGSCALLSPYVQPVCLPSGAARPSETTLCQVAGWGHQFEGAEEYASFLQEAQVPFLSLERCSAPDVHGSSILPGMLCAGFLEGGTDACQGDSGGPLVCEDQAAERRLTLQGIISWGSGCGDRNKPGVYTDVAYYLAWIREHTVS
# HSV replic up – increases HSV replication in cells; AID 1956; HSV replication augmentation in cells, fold increase; 220,000 tested, 0.005% active; maximum fold increase; in the data active means maximum fold increase above about 1.5; tested in PC3 cells
# Furin inhibitor – inhibitors of human furin. AID 463115. P09958. inhibition, % at 20 µM or 30 µM. 220,000 tested, 0.061% active. purified furin, fluorogenic substrate cleavage; in the data active means inhibition above about 25%
# Thrombin inh – blocks human thrombin protease activity | inhibition, % at 5 µM | AID 1046 | 220,000 tested, 0.26% active | P00734 | alpha-thrombin, Boc-VPR-AMC fluorogenic substrate cleavage;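 active means inhibition at or above 40%; inactive means inhibition below 40%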;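 further: 0% = enzyme with no compound and 100% = wells without enzyme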
#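 Assay system: human alpha-thrombin enzyme. Reagent: Boc-VPR-AMC substrate, 15 µM final. Compound dosing: one concentration per compound, 5 µM, with 0.2% DMSO. Incubation: room-temperature reaction. Technique: AMC fluorescence, 355/460 nm. Measure: % inhibition relative to enzyme controls and enzyme-free blanks.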
# hK5 inh – kallikrein 5 (human) inhibition; inhibition, % at 5 µM; recombinant hK5, fluorogenic AMC substrate cleavage; 210,000 tested, 0.59% active;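 active means inhibition of 40% or more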;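 further: 0% = enzyme controls without compound and 100% = no-enzyme blanks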
# * hit, by the source's call; i = inactive; ? = inconclusive; nt = no result given. An excerpt weighted towards active compounds, which were near 1% of everything screened.
SMILES,FXIa inh,FXIIa inh 1536,HSV replic up,Furin inhibitor,Thrombin inh,hK5 inh
COc1cc(C2NC(=S)NC(C)=C2C(=O)Nc2ccc(C)cc2)ccc1O (centres undefined),-4.6,3.1,i,-11.7,-10.7,-1.2
COc1ccccc1CN(CC(=O)NCc1ccco1)C(=O)CNS(=O)(=O)c1ccc(C)cc1,7.8,21.3,i,-13.3,55.6*,-5.3
COc1ccc(C(=O)NCc2ccc3c(c2)OCO3)cc1S(=O)(=O)N(C)Cc1ccccc1,5.9,14.8,i,-11.5,-4.3,-6.0
O=S1(=O)C=C(SCc2ccc(F)cc2)Nc2ccccc21,-6.4,-1.2,i,-14.6,-2.7,-11.5
COc1ccc(Nc2nnc(SC(C(=O)Nc3cc(C)ccc3C)c3ccccc3)s2)cc1 (centres undefined),29.8,74.9*,i,-12.1,38.3,22.0
O=C(O)c1ccccc1C(=O)NCCc1c(C(=O)O)[nH]c2ccc(Cl)cc12,-2.7,6.0,i,-11.1,-5.5,-0.1
C/C(=N\Nc1ccc([N+](=O)[O-])cc1)c1cc2ccccc2o1,-0.6,9.5,?,-15.5,-2.6,-1.6
CC(C)c1ccc(/C=N/NC(=O)CN(c2cccc(Cl)c2Cl)S(C)(=O)=O)cc1,-9.5,2.1,i,-17.0,-1.1,12.8
CCC(=O)Oc1ccc2c(C)c(Cl)c(=O)oc2c1,6.2,31.9,i,-112.5,47.0*,17.1
CC12CCC(c3c(C(=O)Nc4nccs4)nn(-c4ccccc4)c31)C2(C)C (centres undefined),11.5,22.1,i,-5.7,13.8,52.0*
O=C(NCCCCc1ccccc1)c1ccc(Br)o1,3.8,12.2,i,-18.1,-3.1,-0.1
CC(C)c1onc(C(=O)N2CCN(Cc3ccccc3)CC2)c1[N+](=O)[O-],0.5,3.8,i,-1.4,-5.9,-10.9
Cc1nc([N+](=O)[O-])c(C(=O)OCc2ccccc2F)n1C,-5.8,0.5,i,-15.7,-1.0,-15.3
O=C(NCCc1ccc2c(c1)OCCO2)c1cc(F)cc(F)c1,0.1,10.1,i,-24.0,-11.9,-9.5
COc1ccc(-c2[nH]ncc2CN2CCC(N3CCSCC3)CC2)c(F)c1,-2.5,2.1,i,-30.1,-18.9,-4.4
COc1ccc2cc(C3C(C#N)=C(N)OC(C)=C3C(C)=O)c(Cl)nc2c1 (centres undefined),21.1,32.6,i,-8.6,27.2,42.1*
Cc1ccc(-n2c(C)cc(/C=N/NC(=O)CN(c3ccc(C)cc3C)S(C)(=O)=O)c2C)cc1,21.8,30.4,i,-10.7,27.1,42.4*
O=C(CC1Oc2ccccc2NC1=O)NCCCN1CCCC1=O (centres undefined),2.2,18.0,i,-40.7,11.6,53.3*
CC(=O)Nc1ccc(NS(=O)(=O)c2ccc(C)cc2)cc1[N+](=O)[O-],-13.3,4.2,i,12.2,-4.7,46.5*
Cc1cc(Nc2ccc(F)cc2F)n2nc(C)nc2n1,-4.3,1.8,i,-33.4,-6.4,-6.9
O=C(NC(=S)Nc1ccc(Cl)cn1)c1cccs1,-0.6,1.1,i,-21.7,-3.1,-13.9
CN1CCN(CCNC(=O)c2cn(Cc3ccccc3F)nn2)CC1,28.7,60.1*,i,-10.6,15.2,20.1
O=C(c1cnn(C(=O)c2ccc(O)cc2)c1)c1ccccc1O,2.2,17.6,i,-6.3,12.2,41.9*
CC1=[N+](C)c2ccc3ccccc3c2C1(C)C,7.9,10.0,nt,-7.9,2.1,-6.5
CN1CC=C2C(C#N)=C(N)C(C#N)(C#N)[C@H](c3ccoc3)[C@H]2C1,-6.6,-2.4,?,-7.0,-2.2,-35.5
SMILES,FXIa inh,FXIIa inh 1536,HSV replic up,Furin inhibitor,Thrombin inh,hK5 inh
COc1cccc(CN2CCNC(=O)C2CC(=O)N(Cc2cnn(C)c2)C(C)C)c1 (centres undefined),0.9,7.5,i,-20.6,-6.7,1.1
CCCCNC(=O)CNC(=S)N(CCCN1CCOCC1)Cc1cccs1,4.3,3.7,i,-26.3,-2.5,-26.8
Cc1ccc(NC(=O)c2sc3nc(CCl)[nH]c(=O)c3c2C)c(C)c1,0.9,0.9,i,-14.8,nt,-4.1
CNC(=S)Nc1cccc(C(=O)OC)c1,4.9,32.0,i,-5.6,9.3,51.4*
CCOc1ccc(NC(=O)CSC2=NCCN2)cc1,10.0,13.1,i,-13.7,4.7,47.3*
Cc1ccc(-n2cc(CNCCc3ncc(C)[nH]3)c(-c3ccc(F)cc3)n2)cc1,-3.3,3.8,i,-13.3,-0.2,5.3
COC(=O)c1sccc1NC(=O)/C=C/c1c(Cl)cccc1Cl,22.4,40.4*,i,-13.6,2.2,-5.9
Brc1cccc(/C=N/Nc2nn[nH]n2)c1,101.7*,42.8*,i,-3.2,18.1,39.7
COC(=O)C(C)NC(=O)C1CCCN1S(=O)(=O)c1cc(C)c(Cl)cc1C (centres undefined),5.5,48.3*,i,-18.3,17.1,48.9*
COc1ccc2c(c1)C(c1ccc([N+](=O)[O-])cc1)=NNC(c1ccco1)=N2,-2.7,7.6,i,-9.4,5.5,42.1*
COc1ccc(-c2c[n+](CC(=O)c3ccccc3)c3n2CCCCC3)cc1,-1.3,3.8,i,-22.6,-7.5,0.0
O=C(NCCNC(=O)c1cc(OCC(F)(F)F)ccc1OCC(F)(F)F)Nc1ccc(OC(F)(F)F)cc1,8.2,18.1,i,-11.5,2.7,48.9*
CCOC(=O)c1c(NC(=O)CSc2nnc(-c3ccco3)o2)sc(C(C)=O)c1C,0.2,18.5,i,-8.5,-1.5,-0.4
O=C(O)[C@@H](c1ccccc1)N1Cc2ccccc2C1=O,7.2,13.5,i,-9.9,0.6,48.6*
Cc1[nH]c(=O)[nH]c(=O)c1/C=N/NC(=O)[C@@H](N)CC(C)C,30.6,45.1*,i,1.5,3.3,21.2
CC1C(C#N)=C(SCC(N)=O)NC2=C1C(=O)CC(C)(C)C2 (centres undefined),-5.4,1.1,i,-14.8,-0.4,-12.5
Cc1ccc2[nH]c(O)c(N=NC(=O)C(C)n3cnc4ccccc4c3=O)c2c1 (centres undefined),-0.8,4.5,i,-0.7,8.1,-2.8
COc1ccc(N(CC(O)CN2C(=O)NC(C)(C)C2=O)S(=O)(=O)c2ccc(C)cc2)cc1 (centres undefined),2.4,-7.8,i,-17.6,-4.6,-13.7
COc1cc(/C=N/NC(=O)c2cccc([N+](=O)[O-])c2)ccc1OCc1ccccc1,4.5,14.6,i,-16.2,0.6,1.9
Cc1sc2nc(CN3CCOCC3)[nH]c(=S)c2c1C,-1.1,4.5,i,-28.0,-2.5,-4.7
COc1ccc(S(=O)(=O)Nc2cc3c4c(oc3c3ccccc23)CC(C)(C)CC4=O)cc1,3.0,-4.6,i,-31.8,23.7,47.5*
COC(=O)c1cccc(NC(N)=S)c1,0.2,nt,i,-25.1,-2.5,3.6
CNC(=O)NNC(=O)c1nc(-c2ccccc2)c(C)o1,33.0,26.9,i,3.0,24.5,42.3*
COc1ccc(CNc2nc(NCc3ccc(OC)cc3)n(C(C)=O)n2)cc1,-5.3,6.3,i,-1.1,-0.6,-3.4
N#Cc1sc2nc(-c3ccccc3)cc(C(F)(F)F)c2c1N,26.0,22.5,i,-5.8,50.0*,24.0
O=C(c1ccc(N2CCCC2=O)cc1)N1CCCCCC1,31.8,57.4*,i,-19.8,-6.8,-12.2
CCOC(=O)CC1C(=O)NCCN1Cc1cccc(C(F)(F)F)c1 (centres undefined),-8.1,-3.8,i,-26.5,-6.8,40.3*

# Bioassay records as filed in PubChem BioAssay.
